This note sets out measurements from ChEMBL document CHEMBL3120133, “Discovery of a potent boronic acid derived inhibitor of the HCV RNA-dependent RNA polymerase” (J Med Chem, 2014).

Usually IC50 stands for the concentration that inhibits the measured activity by half. A word on the EC50: it is the concentration needed to bring the measured effect to its halfway point. For orientation: bioavailability means the share of a dose that reaches the circulation, judged against a reference dose that is usually intravenous.

The target of data set [1] is RNA-directed RNA polymerase (Hepacivirus hominis, UniProt O39930, C316N). In words: Inhibition of Hepatitis C virus genotype 1b NS5B Cdelta21 RNA dependent RNA polymerase 316N mutant using biotinylated polyC:oligoG/[alpha-P33]-GTP as template/substrate preincubated for 15 mins followed by template/substrate addition by scintillation proximity assay. Set-up: species or system Hepatitis C virus subtype 1b. The procedure, abridged:
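Isolated NS5B at 30 nM was preincubated with inhibitor for 15 min before reaction start. The IC50 was determined from the polymerase assay.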
In general terms: SPA uses beads or plates that emit light when radiolabelled molecules are held near them.

The test system of data set [2] is Hepatitis C virus. The data set can be described thus: Antiviral activity against wild type Hepatitis C virus genotype 1b harboring C316N mutant infected in human HuH7 cells assessed as inhibition of viral replication after 48 hrs by luciferase reporter gene assay. It is filed as functional, organism-based, Hepacivirus hominis. To be noted: Huh-7, 48 h. A general note: A reporter such as luciferase makes a cellular process visible.

Data set [3] concerns Hepatitis C virus. The data set can be described thus: Antiviral activity against wild type Hepatitis C virus genotype 1b harboring C316F mutant infected in human HuH7 cells assessed as inhibition of viral replication after 72 hrs by Bright-glo luciferase reporter gene assay. The format is functional, organism-based, Hepacivirus hominis. To be noted: Huh-7, 72 h.
Data set [4] relates to Hepatitis C virus. In words: Antiviral activity against wild type Hepatitis C virus genotype 1a harboring C316Y mutant infected in human HuH7 cells assessed as inhibition of viral replication after 48 hrs by luciferase reporter gene assay. The format is functional, organism-based, Hepacivirus hominis. Particulars: subtype 1a, Huh-7, 48 h.
The subject of data set [5] is RNA-directed RNA polymerase (Hepacivirus hominis), O39930 [C316N]. In words: Binding affinity to Hepatitis C virus genotype 1b NS5B Cdelta21 RNA dependent RNA polymerase 316N mutant assessed as dissociation half life at 0.6 uM by LC-MS/MS analysis. Particulars: Hepatitis C virus subtype 1b. The procedure, abridged: (§1)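 NS5B∆21 GT1b 316N (10 uM) saturated with 12uM inhibitor to pre-form the complex, then diluted 20-fold into 10 uM of the competing Palm II inhibitor to block rebinding. Bound compound was separated from free by rapid size-exclusion filtration over time, and both inhibitors were quantified by LC-MS. Off-rates were fitted to a single or two-phase exponential to give t1/2.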

For data set [6], the system named is Hepatitis C virus. In words: Antiviral activity against wild type Hepatitis C virus genotype 1b harboring C316Y mutant infected in human HuH7 cells assessed as inhibition of viral replication after 72 hrs by Bright-glo luciferase reporter gene assay. The format is functional, organism-based, Hepacivirus hominis. Particulars: Huh-7, 72 h.
Data set [7] has as its system Hepatitis C virus. The data set can be described thus: Antiviral activity against wild type Hepatitis C virus genotype 1a infected in human HuH7 cells assessed as inhibition of viral replication after 48 hrs by luciferase reporter gene assay. It is filed as functional, organism-based, Hepacivirus hominis. Particulars: subtype 1a, Huh-7, 48 h. In a few lines:
(§2)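 Replicon-based readout (stable and transient replicon formats) in place of virus infection, with compound present for 2 days before EC50 determination.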

The test system of data set [8] is Hepatitis C virus. The data set can be described thus: Antiviral activity against wild type Hepatitis C virus genotype 1b harboring S365T mutant infected in human HuH7 cells assessed as inhibition of viral replication after 72 hrs by Bright-glo luciferase reporter gene assay. It is filed as functional, organism-based, Hepacivirus hominis. Particulars: Huh-7, 72 h.

A short description of data set [9]: Inhibition of C-terminal 6xHis-tagged Hepatitis C virus genotype 1b BK NS5B Cdelta21 RNA dependent RNA polymerase L47Q/F101Y/[…] mutant after 30 mins in presence of [alpha-33P]. On the set-up: species or system Hepatitis C virus (isolate BK).
In data set [10] the test system is Hepatitis C virus. The data set can be described thus: Antiviral activity against wild type Hepatitis C virus genotype 1b infected in human HuH7 cells assessed as inhibition of viral replication after 48 hrs by luciferase reporter gene assay. The format is functional, organism-based, Hepacivirus hominis. Particulars: Huh-7, 48 h. The procedure, abridged: as §2

Data set [11] deals with Hepatitis C virus (isolate BK). In words: Inhibition of C-terminal 6xHis-tagged Hepatitis C virus genotype 1b BK NS5B Cdelta21 RNA dependent RNA polymerase L47Q/F101Y/[…] mutant expressed in Escherichia coli BL21(DE3) using radiolabelled CTP/5'-A(8)CG-3' as substrate/template assessed as inhibition of pCpG dimer formation at 0.016 to 10 uM.
Data set [12] is described as follows: Bioavailability in Sprague-Dawley rat at 1 mg/kg, iv and 5 mg/kg, po. The format is ADME, organism-based. Particulars: in vivo.
Data set [13] can be described thus: Clearance in Sprague-Dawley rat at 1 mg/kg, iv and 5 mg/kg, po. It is filed as ADME, organism-based. To be noted: in vivo.
For data set [14], the system named is RNA-directed RNA polymerase (Hepacivirus hominis), O39930 [C316N]. In words: Binding affinity to Hepatitis C virus genotype 1b NS5B Cdelta21 RNA dependent RNA polymerase 316N mutant assessed as dissociation half life at 10 uM by LC-MS/MS analysis. To be noted: Hepatitis C virus subtype 1b. In a few lines: as §1

Each structure is given as a SMILES string. Calls of active or inactive are those of the source. No cut-off for these calls is given here. Where only a bound is given, the exact number is not on record here.

Chain of RNA-directed RNA polymerase (Hepacivirus hominis), O39930 [C316N] (O39930 entry or part of it C316N): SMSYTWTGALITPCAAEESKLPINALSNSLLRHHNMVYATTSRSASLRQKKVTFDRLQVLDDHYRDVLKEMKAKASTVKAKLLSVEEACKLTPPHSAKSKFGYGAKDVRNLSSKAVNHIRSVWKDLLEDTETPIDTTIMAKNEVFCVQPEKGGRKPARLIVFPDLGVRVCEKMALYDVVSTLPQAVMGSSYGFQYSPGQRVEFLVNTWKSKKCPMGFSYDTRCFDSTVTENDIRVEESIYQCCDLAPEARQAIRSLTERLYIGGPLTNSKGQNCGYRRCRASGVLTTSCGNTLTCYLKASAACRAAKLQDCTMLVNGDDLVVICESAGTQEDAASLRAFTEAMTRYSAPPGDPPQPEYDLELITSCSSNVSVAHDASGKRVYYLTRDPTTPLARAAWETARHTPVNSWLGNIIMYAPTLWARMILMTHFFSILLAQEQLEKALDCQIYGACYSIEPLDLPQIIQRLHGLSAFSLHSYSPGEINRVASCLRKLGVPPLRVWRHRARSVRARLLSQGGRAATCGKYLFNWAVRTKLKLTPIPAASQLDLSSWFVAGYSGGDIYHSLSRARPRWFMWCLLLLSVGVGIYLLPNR
Chain of RNA-directed RNA polymerase (O39930 entry or part of it C316N): as above

As to `CNC(=O)c1c(-c2ccc(F)cc2)oc2cc(N(Cc3ccc(B(O)O)c(F)c3)S(C)(=O)=O)c(C3CC3)cc12`, the IC50 in data set [1] was found to be 130 nM; in data set [9], 50 nM. Further, the EC50 with Hepatitis C virus [2] turned out to be 1.9 nM; in the data set on Hepatitis C virus [3], 3.8 nM; in the data set with Hepatitis C virus [4], 3.2 nM; in the data set with Hepatitis C virus [6], 1.4 nM; with Hepatitis C virus [7], 3 nM; with Hepatitis C virus [8], 4.2 nM. The half-maximal effective concentration (EC50) with Hepatitis C virus [10] was determined as 1.7 nM. Also, the T1/2 in [5] was found to be 4.3 h. Also, the inhibition result in data set [11] was “Active”.
In the case of `CNC(=O)c1c(-c2ccc(F)cc2)oc2cc(N(Cc3ccc(B(O)O)cc3)S(C)(=O)=O)c(C3CC3)cc12`, the 50% effective concentration (EC50) was 13 nM in the data set on Hepatitis C virus [2], 120 nM in the data set with Hepatitis C virus [4], 2.7 nM in the data set with Hepatitis C virus [7] and 2.6 nM in the data set on Hepatitis C virus [10]. Further, the bioavailability in data set [12] is under 3%. The IC50 in data set [9] is 32 nM. The same compound registered a clearance in [13] of 36 mL/min/kg.
In the case of `CNC(=O)c1c(-c2ccc(F)cc2)oc2cc(N(CCO)S(C)(=O)=O)c(C3CC3)cc12` [NESBUVIR], the half-maximal inhibitory concentration (IC50) in data set [1] was determined as 160 nM; in data set [9] it was 40 nM. The EC50 in the data set with Hepatitis C virus [2] stood at 100 nM; with Hepatitis C virus [3] it was 2500 nM; with Hepatitis C virus [4], 1900 nM; in the data set on Hepatitis C virus [6] it was 420 nM; in the data set with Hepatitis C virus [7], 27 nM; with Hepatitis C virus [8] it was 1300 nM. Moreover, in the data set on Hepatitis C virus [10], the EC50 stood at 18 nM. Also, the T1/2 in data set [14] was determined as 1.7 h.
